The values below come from ChEMBL document CHEMBL3627606, “Development of Novel, CNS Penetrant Positive Allosteric Modulators for the Metabotropic Glutamate Receptor Subtype 1 (mGlu1), Based on an N-(3-Chloro-4-(1,3-dioxoisoindolin-2-yl)phenyl)-3-methylfuran-2-carboxamide Scaffold, That Potentiate Wild Type and Mutant mGlu1 Receptors Found in …” (J Med Chem, 2015).

One data set has as its target Cytochrome P450 3A4 (Homo sapiens, UniProt P08684). Description: Inhibition of CYP3A4 in human liver microsomes by LC-MS/MS analysis. The format is ADME. In general terms: Liver microsomes are vesicles of endoplasmic reticulum, rich in cytochrome P450 enzymes.
Data set [1] addresses Metabotropic glutamate receptor 1 (Rattus norvegicus, UniProt P23385). The experiment in a line: Positive allosteric modulation of rat mGlu1 receptor assessed as potentiation of glutamate-induced calcium mobiliztion by cell based assay. Type of data set: functional. In a few lines:
(§1)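 Rat mGlu1 WT calcium mobilization concentration-response curves. EC50 and % Glu Max were derived from the curves.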

The test system of data set [2] is Plasma. Description: Metabolic stability in rat plasma. Type of data set: ADME, cell-free.
Another data set addresses Cytochrome P450 2D6 (Homo sapiens, UniProt P10635). The experiment in a line: Inhibition of CYP2D6 in human liver microsomes by LC-MS/MS analysis. The format is ADME.
The target of data set [3] is T1, Metabotropic glutamate receptor 1 (Homo sapiens, UniProt Q13255). Description: Positive allosteric modulation of human mGlu1 receptor in HEK293 cells assessed as potentiation of glutamate-induced calcium mobiliztion by Fluo-4AM dye based fluorescence analysis. The format is functional, cell-based. The note with it: read-out: EC50.
Target sequence in this assay (Q13255 whole entry): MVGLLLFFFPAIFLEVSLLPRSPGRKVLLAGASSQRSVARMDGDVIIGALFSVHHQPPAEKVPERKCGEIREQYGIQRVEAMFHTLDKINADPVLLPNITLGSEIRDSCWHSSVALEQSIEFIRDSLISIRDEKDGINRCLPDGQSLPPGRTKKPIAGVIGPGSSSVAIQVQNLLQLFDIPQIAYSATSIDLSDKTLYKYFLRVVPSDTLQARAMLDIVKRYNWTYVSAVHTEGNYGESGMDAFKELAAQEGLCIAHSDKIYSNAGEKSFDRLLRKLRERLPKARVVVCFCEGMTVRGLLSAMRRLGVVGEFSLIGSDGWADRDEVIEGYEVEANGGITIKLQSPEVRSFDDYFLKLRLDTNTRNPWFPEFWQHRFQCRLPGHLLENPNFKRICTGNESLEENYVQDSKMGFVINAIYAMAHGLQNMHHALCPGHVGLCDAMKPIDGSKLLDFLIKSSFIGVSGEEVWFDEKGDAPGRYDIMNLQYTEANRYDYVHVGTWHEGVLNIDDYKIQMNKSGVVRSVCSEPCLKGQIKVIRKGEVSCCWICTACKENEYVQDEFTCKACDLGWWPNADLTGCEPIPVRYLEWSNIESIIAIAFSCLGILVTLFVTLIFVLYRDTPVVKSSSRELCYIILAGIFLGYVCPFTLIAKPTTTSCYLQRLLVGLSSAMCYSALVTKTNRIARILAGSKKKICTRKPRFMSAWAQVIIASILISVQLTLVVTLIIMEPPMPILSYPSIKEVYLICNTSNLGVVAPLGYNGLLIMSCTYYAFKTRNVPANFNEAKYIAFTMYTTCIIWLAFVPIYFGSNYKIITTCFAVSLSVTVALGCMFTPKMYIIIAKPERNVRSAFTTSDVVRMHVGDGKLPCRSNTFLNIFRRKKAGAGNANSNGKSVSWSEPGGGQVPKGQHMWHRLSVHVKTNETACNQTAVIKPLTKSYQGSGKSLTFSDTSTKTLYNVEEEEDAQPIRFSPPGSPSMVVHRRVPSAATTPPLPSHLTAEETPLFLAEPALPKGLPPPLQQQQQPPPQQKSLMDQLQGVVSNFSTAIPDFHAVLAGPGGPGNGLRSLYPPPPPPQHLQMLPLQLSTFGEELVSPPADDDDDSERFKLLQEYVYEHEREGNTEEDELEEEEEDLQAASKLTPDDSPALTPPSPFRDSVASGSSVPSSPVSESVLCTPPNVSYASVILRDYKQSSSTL
Data set [4] concerns Plasma. Description: Metabolic stability in human plasma. The format is ADME, cell-free. In a few lines:
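Compound incubated at 10 μM in rat or human plasma at 37 °C. Samples taken at 0 and 4 h were analysed by mass spectrometry for parent and metabolites.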

The next data set has as its target Cytochrome P450 2C9 (Homo sapiens, UniProt P11712). The experiment in a line: Inhibition of CYP2C9 in human liver microsomes by LC-MS/MS analysis. Type of data set: ADME.
A further data set concerns the target T2, Cytochrome P450 1A2 (Homo sapiens, UniProt P05177).
T2 sequence (P05177 whole entry): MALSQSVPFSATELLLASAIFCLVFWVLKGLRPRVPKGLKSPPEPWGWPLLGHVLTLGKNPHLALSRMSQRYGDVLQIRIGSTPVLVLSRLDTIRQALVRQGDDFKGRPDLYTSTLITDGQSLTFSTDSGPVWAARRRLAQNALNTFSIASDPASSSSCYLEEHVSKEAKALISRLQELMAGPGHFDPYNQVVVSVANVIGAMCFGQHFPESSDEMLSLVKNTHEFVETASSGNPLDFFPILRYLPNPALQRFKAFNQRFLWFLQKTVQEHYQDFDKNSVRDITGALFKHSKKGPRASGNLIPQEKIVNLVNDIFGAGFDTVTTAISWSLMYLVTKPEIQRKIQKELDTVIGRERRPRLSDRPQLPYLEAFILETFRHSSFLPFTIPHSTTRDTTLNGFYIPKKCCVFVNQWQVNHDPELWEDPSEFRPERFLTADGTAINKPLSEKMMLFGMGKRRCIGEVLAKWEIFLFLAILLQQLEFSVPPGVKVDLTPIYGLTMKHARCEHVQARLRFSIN
The experiment in a line: Inhibition of CYP1A2 in human liver microsomes by LC-MS/MS analysis. Type of data set: ADME.

A short description of data set [5]: Plasma concentration in Sprague-Dawley rat at 0.2 mg/kg, iv after 0.25 hrs by LC-MS/MS analysis.
The nature of data set [6]: Drug concentration in Sprague-Dawley rat brain at 0.2 mg/kg, iv after 0.25 hrs by LC-MS/MS analysis. The note with it: read-out: Drug uptake.
A further data set relates to Hippocampus. The experiment in a line: Toxic epileptiform activity in C57BL/6 mouse CA3 region of hippocampus assessed as frequency of spike activity at 50 uM by electrophysiolgy method (reference value: 0.94 +/- 0.06 Hz). Type of data set: toxicity, tissue-based. In a few lines:
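Mouse hippocampal slices with extracellular recording from the CA3 pyramidal cell body layer. Compound (10 μM) or DHPG (50 μM) was bath-applied, and the frequency of spontaneous spikes was compared with baseline. n = 6 per agent, paired t test.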

The subject of data set [7] is Plasma. Description: Drug metabolism in human plasma assessed as 5-chloro-2-(2-chloro-4-(3-methylfuran-2-carboxamido)phenylcarbamoyl)benzoic acid level at 10 uM after 4 hrs by mass spectrometry. The format is ADME, cell-free.
For data set [8], the system named is Plasma. Description: Drug metabolism in human plasma assessed as 4-chloro-2-(2-chloro-4-(3-methylfuran-2-carboxamido)phenylcarbamoyl)benzoic acid level at 10 uM after 4 hrs by mass spectrometry. The format is ADME, cell-free.
Data set [9] addresses T1, Metabotropic glutamate receptor 1. Description: Positive allosteric modulation of human mGlu1 receptor in HEK293 cells assessed as potentiation of glutamate-induced calcium mobiliztion at 10 uM by Fluo-4AM dye based fluorescence analysis. Type of data set: functional, cell-based.
Target sequence in this assay (Q13255 19-1194 limits assumed): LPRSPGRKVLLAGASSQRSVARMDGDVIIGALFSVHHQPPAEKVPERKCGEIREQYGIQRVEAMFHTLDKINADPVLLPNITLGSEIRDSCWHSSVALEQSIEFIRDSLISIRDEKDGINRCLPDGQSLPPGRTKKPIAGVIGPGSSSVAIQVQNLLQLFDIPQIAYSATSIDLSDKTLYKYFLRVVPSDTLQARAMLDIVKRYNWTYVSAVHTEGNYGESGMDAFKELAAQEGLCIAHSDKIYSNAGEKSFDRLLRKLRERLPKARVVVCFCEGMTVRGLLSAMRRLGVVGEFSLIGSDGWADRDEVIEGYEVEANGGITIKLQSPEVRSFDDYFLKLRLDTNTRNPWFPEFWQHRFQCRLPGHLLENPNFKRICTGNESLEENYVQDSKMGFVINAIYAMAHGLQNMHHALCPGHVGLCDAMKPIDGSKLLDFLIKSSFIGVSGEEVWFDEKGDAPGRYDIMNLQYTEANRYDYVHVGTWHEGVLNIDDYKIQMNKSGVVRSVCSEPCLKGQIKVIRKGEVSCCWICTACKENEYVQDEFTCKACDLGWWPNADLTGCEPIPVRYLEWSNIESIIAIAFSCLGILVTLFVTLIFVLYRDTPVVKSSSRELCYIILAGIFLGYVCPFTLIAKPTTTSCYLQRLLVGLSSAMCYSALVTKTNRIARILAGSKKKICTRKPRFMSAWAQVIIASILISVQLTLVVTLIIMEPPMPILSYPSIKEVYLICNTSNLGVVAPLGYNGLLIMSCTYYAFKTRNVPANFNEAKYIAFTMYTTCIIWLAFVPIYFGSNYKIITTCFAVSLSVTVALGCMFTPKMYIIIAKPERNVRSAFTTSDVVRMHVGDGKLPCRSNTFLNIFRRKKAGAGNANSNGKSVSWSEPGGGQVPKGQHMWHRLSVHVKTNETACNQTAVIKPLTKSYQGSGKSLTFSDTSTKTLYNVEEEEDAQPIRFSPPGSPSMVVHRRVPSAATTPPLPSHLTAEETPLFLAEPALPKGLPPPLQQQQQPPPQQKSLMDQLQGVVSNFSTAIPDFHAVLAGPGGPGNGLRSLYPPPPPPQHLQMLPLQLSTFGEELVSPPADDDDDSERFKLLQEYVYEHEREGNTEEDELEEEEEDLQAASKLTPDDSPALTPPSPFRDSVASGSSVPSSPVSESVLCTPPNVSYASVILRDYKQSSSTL
Data set [10] can be described thus: Plasma clearance in Sprague-Dawley rat at 0.2 mg/kg, iv by LC-MS/MS analysis.
Data set [11] deals with T3, Metabotropic glutamate receptor 4 (Homo sapiens, UniProt Q14833). Description: Positive allosteric modulation of human mGlu4 receptor assessed as potentiation of glutamate-induced calcium mobiliztion by cell based assay. The format is functional.
Data set [12] addresses Metabotropic glutamate receptor 3 (Homo sapiens) (UniProt Q14832). The experiment in a line: Positive allosteric modulation of mGlu3 receptor (unknown origin) assessed as potentiation of glutamate-induced response by cell-based assay. In a few lines: (§2)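 Selectivity counterscreen at the other mGlu subtypes using the standard fold-shift paradigm. Compound was tested at 10 μM against the glutamate concentration-response curve, and the shift of that curve was read.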

Another data set concerns Mus musculus. The experiment in a line: Toxicity in C57BL/6 mouse assessed as seizure activity at 100 mg/kg, ip administered as single dose measured for 3 hrs. Type of data set: organism-based. The conditions noted are these: in vivo. In a few lines: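 Male C57Bl/6 mice (25−30 g) dosed ip in 10% Tween 80 at 10 mL/kg: the mGlu5 ago-PAM at 1 or 3 mg/kg, the mGlu1 PAMs at 100 mg/kg. Behaviour was monitored continuously for 3 h and scored on a modified Racine scale (0−5).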

For the next data set, the system named is Brain. The experiment in a line: Drug concentration in C57BL/6 mouse brain at 100 mg/kg, ip administered as single dose. The format is ADME, organism-based. The conditions noted are these: in vivo, read-out: Drug uptake.
For data set [13], the system named is Plasma. The experiment in a line: Drug metabolism in rat plasma assessed as 5-chloro-2-(2-chloro-4-(3-methylfuran-2-carboxamido)phenylcarbamoyl)benzoic acid level at 10 uM after 4 hrs by mass spectrometry. Type of data set: ADME, cell-free.
Data set [14] can be described thus: Intrinsic clearance in human liver microsomes at 1 uM by LC-MS/MS analysis. The note with it: read-out: CLH. Type of data set: ADME.
In data set [15] the target is Metabotropic glutamate receptor 1 (Rattus norvegicus) (UniProt P23385). The experiment in a line: Positive allosteric modulation of rat mGlu1 receptor assessed as potentiation of glutamate-induced calcium mobiliztion by cell based assay relative to glutamate. The format is functional. In a few lines:
as §1

Data set [16] relates to Plasma. Description: Drug metabolism in rat plasma assessed as 4-chloro-2-(2-chloro-4-(3-methylfuran-2-carboxamido)phenylcarbamoyl)benzoic acid level at 10 uM after 4 hrs by mass spectrometry. The format is ADME, cell-free.
The target of data set [17] is T3, Metabotropic glutamate receptor 4. Description: Positive allosteric modulation of human mGlu4 receptor assessed as potentiation of glutamate-induced calcium mobiliztion by cell based assay relative to PHCCC.
For data set [18], the target named is Metabotropic glutamate receptor 8 (Homo sapiens) (UniProt O00222). The experiment in a line: Positive allosteric modulation of mGlu8 receptor (unknown origin) assessed as potentiation of glutamate-induced response by cell-based assay. In a few lines:
as §2

Data set [19] concerns the target T1, Metabotropic glutamate receptor 1. The experiment in a line: Positive allosteric modulation of human mGlu1 receptor in HEK293 cells assessed as potentiation of glutamate-induced calcium mobiliztion by Fluo-4AM dye based fluorescence analysis relative to glutamate. Type of data set: functional, cell-based.
Target sequence in this assay (Q13255 19-1194 limits assumed): as above
Data set [20] can be described thus: Ratio of drug level in brain to plasma of Sprague-Dawley rat at 0.2 mg/kg, iv after 0.25 hrs by LC-MS/MS analysis. The conditions noted are these: read-out: BPR.
Data set [21] concerns the target Metabotropic glutamate receptor 2 (Homo sapiens) (UniProt Q14416). Description: Positive allosteric modulation of mGlu2 receptor (unknown origin) assessed as potentiation of glutamate-induced response by cell-based assay. In a few lines: as §2
The next data set deals with Rattus norvegicus. Description: Volume of distribution at steady state in Sprague-Dawley rat at 0.2 mg/kg, iv by LC-MS/MS analysis. The note with it: in vivo.
In data set [22] the target is T1, Metabotropic glutamate receptor 1. The experiment in a line: Agonist activity at human mGlu1 receptor in HEK293 cells assessed as calcium mobilization at 10 uM by Fluo-4AM dye based fluorescence analysis. The format is functional, cell-based. A general note: A change in cytosolic calcium serves as a functional read-out for many receptors and channels.
Target sequence in this assay (Q13255 19-1194 limits assumed): as above
The target of data set [23] is Metabotropic glutamate receptor 5 (Homo sapiens) (UniProt P41594). Description: Positive allosteric modulation of mGlu5 receptor (unknown origin) assessed as potentiation of glutamate-induced response by cell-based assay. In a few lines:
as §2

Data set [24] relates to Plasma. The experiment in a line: Drug metabolism in human plasma assessed as N-(4-amino-3-chlorophenyl)-3-methylfuran-2-carboxamide level at 10 uM after 4 hrs by mass spectrometry. Type of data set: ADME, cell-free.
Data set [25] deals with Metabotropic glutamate receptor 7 (Homo sapiens) (UniProt Q14831). Description: Positive allosteric modulation of mGlu7 receptor (unknown origin) assessed as potentiation of glutamate-induced response by cell-based assay. In a few lines:
as §2

The nature of data set [26]: Half life in Sprague-Dawley rat at 0.2 mg/kg, iv by LC-MS/MS analysis. The conditions noted are these: in vivo.
Data set [27] addresses Metabotropic glutamate receptor 6 (Homo sapiens) (UniProt O15303). The experiment in a line: Positive allosteric modulation of mGlu6 receptor (unknown origin) assessed as potentiation of glutamate-induced response by cell-based assay. In a few lines:
as §2

Data set [28] in a line: Mean residence time in Sprague-Dawley rat at 0.2 mg/kg, iv by LC-MS/MS analysis. The conditions noted are these: in vivo.
Data set [29] concerns Plasma. The experiment in a line: Drug metabolism in rat plasma assessed as N-(4-amino-3-chlorophenyl)-3-methylfuran-2-carboxamide level at 10 uM after 4 hrs by mass spectrometry. Type of data set: ADME, cell-free.
For data set [30], the target named is T1, Metabotropic glutamate receptor 1. Description: Negative allosteric modulation of human mGlu1 receptor in HEK293 cells assessed as potentiation of glutamate-induced calcium mobiliztion by Fluo-4AM dye based fluorescence analysis. Type of data set: functional, cell-based.
Target sequence in this assay (Q13255 whole entry): as the sequence (Q13255 whole entry) above

T3 sequence (Q14833 whole entry): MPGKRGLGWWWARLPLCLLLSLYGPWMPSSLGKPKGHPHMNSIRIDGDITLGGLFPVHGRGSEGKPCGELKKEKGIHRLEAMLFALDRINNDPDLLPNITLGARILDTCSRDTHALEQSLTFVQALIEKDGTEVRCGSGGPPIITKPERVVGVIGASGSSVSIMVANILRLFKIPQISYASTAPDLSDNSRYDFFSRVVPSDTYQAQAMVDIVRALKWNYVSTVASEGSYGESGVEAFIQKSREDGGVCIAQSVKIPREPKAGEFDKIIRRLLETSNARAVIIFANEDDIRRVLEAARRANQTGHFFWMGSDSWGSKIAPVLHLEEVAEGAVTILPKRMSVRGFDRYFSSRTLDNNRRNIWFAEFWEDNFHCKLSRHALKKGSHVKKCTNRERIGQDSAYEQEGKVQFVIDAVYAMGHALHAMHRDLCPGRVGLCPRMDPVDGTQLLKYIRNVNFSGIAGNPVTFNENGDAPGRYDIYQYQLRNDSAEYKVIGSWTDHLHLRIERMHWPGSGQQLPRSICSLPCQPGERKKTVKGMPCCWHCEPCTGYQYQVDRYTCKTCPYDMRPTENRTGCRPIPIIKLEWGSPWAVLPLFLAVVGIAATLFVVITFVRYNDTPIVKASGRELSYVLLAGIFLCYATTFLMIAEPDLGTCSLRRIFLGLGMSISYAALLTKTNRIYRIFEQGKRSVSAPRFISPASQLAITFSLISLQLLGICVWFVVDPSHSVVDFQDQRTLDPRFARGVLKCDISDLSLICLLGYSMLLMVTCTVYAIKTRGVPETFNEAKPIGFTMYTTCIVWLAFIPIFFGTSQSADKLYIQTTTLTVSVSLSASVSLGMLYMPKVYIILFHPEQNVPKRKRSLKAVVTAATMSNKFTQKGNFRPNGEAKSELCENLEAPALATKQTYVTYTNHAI
Sequence of Metabotropic glutamate receptor 1 (Rattus norvegicus, UniProt P23385) (P23385 whole entry): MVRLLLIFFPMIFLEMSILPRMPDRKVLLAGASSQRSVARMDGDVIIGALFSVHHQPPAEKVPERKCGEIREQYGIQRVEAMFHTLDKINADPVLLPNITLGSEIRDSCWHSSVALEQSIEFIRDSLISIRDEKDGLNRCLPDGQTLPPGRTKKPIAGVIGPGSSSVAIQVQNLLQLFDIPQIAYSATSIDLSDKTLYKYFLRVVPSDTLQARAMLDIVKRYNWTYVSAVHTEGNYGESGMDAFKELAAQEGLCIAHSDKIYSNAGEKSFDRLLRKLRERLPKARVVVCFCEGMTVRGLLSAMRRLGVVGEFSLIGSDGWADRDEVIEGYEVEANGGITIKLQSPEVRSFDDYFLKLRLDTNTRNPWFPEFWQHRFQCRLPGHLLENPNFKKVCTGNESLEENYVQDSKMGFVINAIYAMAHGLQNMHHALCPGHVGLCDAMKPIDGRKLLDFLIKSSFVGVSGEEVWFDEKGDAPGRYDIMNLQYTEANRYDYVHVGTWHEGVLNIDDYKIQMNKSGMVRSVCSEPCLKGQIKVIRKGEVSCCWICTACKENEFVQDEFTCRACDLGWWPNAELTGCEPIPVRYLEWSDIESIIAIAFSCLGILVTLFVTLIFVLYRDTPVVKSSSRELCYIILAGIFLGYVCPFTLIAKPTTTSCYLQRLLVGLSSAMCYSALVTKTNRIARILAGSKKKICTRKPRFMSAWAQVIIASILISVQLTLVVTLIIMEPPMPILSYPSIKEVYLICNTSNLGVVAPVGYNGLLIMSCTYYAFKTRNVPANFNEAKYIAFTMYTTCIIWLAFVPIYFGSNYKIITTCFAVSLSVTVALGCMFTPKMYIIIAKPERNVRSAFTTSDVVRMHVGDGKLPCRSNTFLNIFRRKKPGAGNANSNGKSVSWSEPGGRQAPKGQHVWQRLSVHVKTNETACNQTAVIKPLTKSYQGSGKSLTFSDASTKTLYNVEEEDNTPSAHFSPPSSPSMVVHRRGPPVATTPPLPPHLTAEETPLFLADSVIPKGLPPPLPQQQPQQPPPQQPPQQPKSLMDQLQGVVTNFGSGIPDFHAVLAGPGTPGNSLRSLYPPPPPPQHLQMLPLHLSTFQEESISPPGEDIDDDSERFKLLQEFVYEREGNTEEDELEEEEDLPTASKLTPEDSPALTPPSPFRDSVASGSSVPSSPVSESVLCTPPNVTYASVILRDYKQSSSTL
Sequence of Cytochrome P450 3A4 (P08684 whole entry): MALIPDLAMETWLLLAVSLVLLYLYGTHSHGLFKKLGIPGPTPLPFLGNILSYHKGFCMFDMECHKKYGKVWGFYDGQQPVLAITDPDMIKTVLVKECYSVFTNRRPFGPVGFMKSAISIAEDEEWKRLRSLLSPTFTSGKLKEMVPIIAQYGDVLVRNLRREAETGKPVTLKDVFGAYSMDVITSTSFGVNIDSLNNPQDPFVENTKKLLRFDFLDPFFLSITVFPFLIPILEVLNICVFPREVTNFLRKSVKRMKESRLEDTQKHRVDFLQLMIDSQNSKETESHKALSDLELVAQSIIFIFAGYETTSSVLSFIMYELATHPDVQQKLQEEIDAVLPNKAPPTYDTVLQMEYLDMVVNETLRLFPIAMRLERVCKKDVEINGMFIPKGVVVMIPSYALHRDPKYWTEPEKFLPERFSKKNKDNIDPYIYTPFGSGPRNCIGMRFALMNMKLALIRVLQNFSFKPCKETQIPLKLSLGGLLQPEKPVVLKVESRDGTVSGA

For `O=C(Nc1ccc(N2C(=O)c3cccc(Cl)c3C2=O)c(Cl)c1)c1ncccc1Cl`, the IC50 against Cytochrome P450 3A4, at Cytochrome P450 2D6, against Cytochrome P450 2C9 and against Cytochrome P450 1A2 was over 30000 nM in each case. The EC50 in data set [1] worked out at 356 nM; in data set [3] (hek293), 390 nM. Moreover, the Stability entry in the data set with Plasma [2] and in the data set on Plasma [4] was “Unstable” each time. In addition, the concentration at 0.25 h was 336 ng/mL in [5] and 284 ng/mL in [6].
For the compound `N[C@H](C(=O)O)c1cc(O)cc(O)c1`, the Activity in the data set on Hippocampus is given as 13.8 Hz.
Turning to `Cc1ccoc1C(=O)Nc1ccc(N2C(=O)c3ccc(Cl)cc3C2=O)c(Cl)c1`, the IC50 against Cytochrome P450 3A4, against Cytochrome P450 2D6, on Cytochrome P450 2C9 and on Cytochrome P450 1A2 was over 30000 nM throughout. For the same compound, the Drug metabolism entry in the data set with Plasma [7], in the data set with Plasma [8], in the data set on Plasma [13], in the data set with Plasma [16], in the data set on Plasma [24] and in the data set with Plasma [29] was “metabolite_detected” in each case. The fold change (FC) is 8.3 in data set [9]; 2 in [12]; 2 in [18]; 2 in data set [21]; 2 in data set [23]; 2 in [25]. Further, the fold change (FC) in data set [27] was found to be 2. In data set [10], this compound displayed a clearance of 33 mL/min/kg. Besides, the EC50 was 2250 nM in [11] (read-out: EC50), 2290 nM in data set [11] (read-out: pEC50 (converted)), 113 nM in data set [1] and 80.9 nM in data set [3]. The Activity result with Mus musculus was “Non-toxic”; in [22], under 20%. Besides, in the data set with Brain, the concentration was found to be 1400 nM. Besides, the Stability result with Plasma [2] and in the data set with Plasma [4] was “Unstable” each time. The CLint scaled at 1 µM in data set [14] came out at 2.9 mL/min/kg. For the same compound, the %max in data set [15] amounted to 107%; in data set [17], 89%; in [19], 94%. Further, in [20], the Kp at 0.25 h came out at 0.63. Also, the volume of distribution (Vdss) in the data set on Rattus norvegicus turned out to be 1.76 L/kg. This compound displayed a half-life in [26] of 1.52 h. Also, the concentration at 0.25 h in [5] stood at 173 ng/mL; in [6], 108 ng/mL. The compound further showed an MRT in data set [28] of 0.892 h.
Regarding `CC1(C)C2C(=O)N(c3ccc(NC(=O)c4ccccn4)cc3Cl)C(=O)C21` (centres undefined), in data set [30], the concentration for half-maximal inhibition (IC50) worked out at 140 nM.

For orientation: IC50 means the concentration that inhibits the measured activity by half. A word on the clearance: it is the rate of elimination divided by the concentration. A higher clearance goes with a high capacity for elimination. A word on the Vdss: it is the apparent volume that relates the amount in the body to the concentration in plasma or blood. A higher Vdss goes with wide distribution into tissue. As a reminder, the half-life is the time in which the quantity being followed falls by half. Read a low half-life as fast loss. Broadly, the MRT is the average time that molecules of a dose stay in the body.
